Among the data in ChEMBL document CHEMBL4765453, “Phenanthrolinic analogs of quinolones show antibacterial activity against M. tuberculosis” (Eur J Med Chem, 2020) are MIC90 values, retold here.

Each structure is given as a SMILES string. Values after ≈ are worked out from the molar mass of the structure shown.

The test system of the test is Mycobacterium tuberculosis. Briefly: Antibacterial activity against Mycobacterium bovis BCG measured after 7 days by resazurin microtiter assay. The class given is functional. The following applies: variant bovis BCG, 168 h, time 7 day. Summed up:
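Resazurin microtiter assay with two-fold drug dilutions in complete 7H9 broth. Exponential-phase cells are diluted to a final OD600 of 0.005 in 7H9 without Tween. Incubation is 7 days at 37°C, then 0.01% resazurin is added and plates are held 24 h more. MIC is the lowest concentration preventing the blue-to-pink change. Each MIC is determined three times in duplicate experiments.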
A general note: Resazurin is reduced to fluorescent resorufin, in cell work by metabolically active cells.
As usually defined, the MIC90 is the lowest concentration that inhibits either 90% of growth or 90% of the strains tested, depending on the study. High values mean lower susceptibility, low ones higher susceptibility. For `NCC[C@H](O)C(=O)N[C@@H]1C[C@H](N)[C@@H](O[C@H]2O[C@H](CN)[C@@H](O)[C@H](O)[C@H]2O)[C@H](O)[C@H]1O[C@H]1O[C@H](CO)[C@@H](O)[C@H](N)[C@H]1O` [AMIKACIN], the MIC90 is 0.46 µM (≈ 0.269 µg/mL).

Consider `Cn1cc(C(=O)O)c(=O)c2cc([N+](=O)[O-])c3cccnc3c21`, for which the MIC90 was 1.4 µM (≈ 0.419 µg/mL).

The molecule `CCn1cc(C(=O)O)c(=O)c2cc([N+](=O)[O-])c3cccnc3c21` registered an MIC90 of 2.67 µM (≈ 0.836 µg/mL).

The molecule `CCOC(=O)c1cn(CC)c2c(cc([N+](=O)[O-])c3cccnc32)c1=O` registered an MIC90 of 2.5 µM (≈ 0.853 µg/mL).

Consider `CC1COc2c(N3CCN(C)CC3)c(F)cc3c(=O)c(C(=O)O)cn1c23` (stereo unspecified) [OFLOXACIN], for which the MIC90 worked out at 1.73 µM (≈ 0.625 µg/mL). This MIC90 and that of the molecule before are within 1.5-fold of each other.

In the case of `CCOC(=O)c1cn(C)c2c(cc([N+](=O)[O-])c3cccnc32)c1=O`, the MIC90 was found to be 2.35 µM (≈ 0.769 µg/mL). This MIC90 and that of the molecule before are within 1.5-fold of each other.
